We go through eleven compounds from ChEMBL document CHEMBL1154904 (J Med Chem, 2010).

Data set [1] can be described thus: in vitro. The settings on record: human, Caco-2.
Data set [2] can be described thus: in vitro. The settings on record: human, Caco-2. The source holds these as a separate data set.
A short description of data set [3]: Plasma concentration in Sprague-Dawley rat deep vein thrombosis model at 10 mg/kg, po measured after 70 mins post. The class given is ADME, organism-based. Also on record: dose 10 mg/kg, route oral. The gist of the method:
(§1)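 For oral dosing, compound at 10, 30 or 50 mg/kg was solubilized in 0.5% methocel (5 mL/kg) and given by oral dosing tube. Rats were anesthetized 45 min after dosing, followed by the venous thrombus procedure. Blood was sampled at study termination for plasma drug concentration and coagulation times.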

A short description of data set [4]: Plasma concentration in Sprague-Dawley rat deep vein thrombosis model at 30 mg/kg, po measured after 70 mins post. The class given is ADME, organism-based. On the set-up: dose 30 mg/kg, route oral. An outline of the steps: as §1
Data set [5] in a line: Oral bioavailability in dog at 10 mg/kg, po. The class given is ADME, organism-based, Canis lupus familiaris. The note with it: in vivo. An outline of the steps:
(§2)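 Fasted animals received a single oral dose of 10 mg/kg unless another dose was specified. Half-life was taken from the po profile.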

Data set [6] concerns Rattus norvegicus. The experiment in a line: Plasma concentration in Sprague-Dawley rat electrical current-induced arterial thrombosis model at 0.3 mg/kg, iv administered 5 mins before electrical stimulation for 20 mins. The settings on record: in vivo. Also on record: dose 0.3 mg/kg, route intravenous. The class given is ADME, organism-based. An outline of the steps: (§3)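 Anesthetized rats with a carotid Doppler flow probe received 10% solutol vehicle or compound (0.03–1.0 mg/kg) by slow left jugular infusion over 20 min at 0.05 mL/min. Electrical stimulation of the carotid began 5 min into the infusion and lasted 5 min. Occlusion was followed for 30 min; plasma drug levels were related to aPTT.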

Data set [7] is described as follows: Oral bioavailability in rat at 10 mg/kg. The settings on record: in vivo. The class given is ADME, organism-based. The gist of the method: as §2
A short description of data set [8]: Plasma concentration in mongrel dog arterio-venous shunt model of thrombosis at 3 mg/kg, po after 1 hr. The class given is ADME, organism-based, Canis lupus familiaris. On the set-up: dose 3 mg/kg, route oral. An outline of the steps: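 Adult mongrel dogs of either sex (13.2–14.5 kg) were dosed orally at 3 mg/kg. After a 1 h observation period they were anesthetized with pentobarbital (35 mg/kg iv). Plasma taken at the 1 h time point was assayed for drug concentration and aPTT.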

Data set [9] can be described thus: Plasma concentration in Sprague-Dawley rat deep vein thrombosis model at 0.3 mg/kg, iv administered for 45 mins measured after 30 mins post dose. Also on record: dose 0.3 mg/kg, route intravenous. The class given is ADME, organism-based. An outline of the steps:
(§4)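 Rats received vehicle (solutol 10% and D5W) or compound by jugular vein infusion over 45 min at 0.04 mL/min, to total cumulative doses of 0.1, 0.3 or 1.0 mg/kg. Thrombus formation in the vena cava began at 30 min of infusion. Blood was drawn from a carotid catheter at the end of the experiment for coagulation times and plasma drug concentration.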

The nature of data set [10]: Tmax in healthy human at 4 to 500 mg po. The note with it: in vivo.
Data set [11] is described as follows: Plasma concentration in Sprague-Dawley rat deep vein thrombosis model at 50 mg/kg, po measured after 70 mins post. On the set-up: dose 50 mg/kg, route oral. The class given is ADME, organism-based. An outline of the steps: as §1
A short description of data set [12]: Plasma concentration in Sprague-Dawley rat deep vein thrombosis model at 0.1 mg/kg, iv administered for 45 mins measured after 30 mins post dose. The class given is ADME, organism-based. Also on record: dose 0.1 mg/kg, route intravenous. The gist of the method:
as §4

A short description of data set [13]: Cmax in dog at 10 mg/kg, po. The settings on record: in vivo. On the set-up: dose 10 mg/kg, route oral. The class given is ADME, organism-based, Canis lupus familiaris. An outline of the steps:
(§5)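 Fasted rats or dogs received a single oral dose of 10 mg/kg. Plasma drug levels gave Cmax and oral half-life.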

Data set [14] can be described thus: Cmax in rat at 30 mg/kg, po. The class given is ADME, organism-based. Also on record: dose 30 mg/kg, route oral. The note with it: in vivo. The gist of the method:
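Rats were fasted and given a single oral dose of 30 mg/kg. Cmax was taken from plasma drug concentrations.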

A short description of data set [15]: Apparent volume of distribution with respect to bioavailability in healthy human at 100 to 500 […]. The class given is ADME, organism-based. The settings on record: in vivo, in the assay text read “100 to 500 mg” for “100 to 500 mg/kg”, read-out: Vc/F. An outline of the steps:
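Double-blind, placebo-controlled single oral solution doses (4–500 mg) in healthy fasted (≥10 h) males: six drug and two placebo subjects per cohort, given with 200 mL water. Venous blood was taken predose and at 0.5–48 h for plasma levels. aPTT was recorded in seconds and as a ratio to individual −1 h baseline.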

The nature of data set [16]: Plasma concentration in Sprague-Dawley rat deep vein thrombosis model at 1 mg/kg, iv administered for 45 mins measured after 30 mins post dose. The class given is ADME, organism-based. On the set-up: dose 1 mg/kg, route intravenous. An outline of the steps: as §4
In data set [17] the test system is Rattus norvegicus. In words: Plasma concentration in Sprague-Dawley rat electrical current-induced arterial thrombosis model at 1 mg/kg, iv administered 5 mins before electrical stimulation for 20 mins. The class given is ADME, organism-based. Also on record: dose 1 mg/kg, route intravenous. The note with it: in vivo. An outline of the steps:
as §3

Data set [18] is described as follows: Cmax in rat at 10 mg/kg, po. The class given is ADME, organism-based. On the set-up: dose 10 mg/kg, route oral. The note with it: in vivo. An outline of the steps:
as §5

As a reminder, the Papp B→A is how fast a substance crosses the layer from the basolateral side. The Papp A→B is the apparent permeability from the apical to the basolateral side of a cell layer. In the case of `CCc1ccc(CCNc2ncc(C)n(CC(=O)NCCONC(=N)N)c2=O)cc1`, in data set [1], the Papp B→A was determined as 10.3 ×10⁻⁶ cm/s. For the same compound, the Papp A→B in [2] worked out at 0.29 ×10⁻⁶ cm/s.

Consider `Cc1cnc(NCC(c2ccccc2)c2ccccc2)c(=O)n1CC(=O)NCCONC(=N)N`, for which, in [1], the Papp B→A was 13 ×10⁻⁶ cm/s. In [2], the Papp A→B was 0.14 ×10⁻⁶ cm/s.

One may read the Tmax as the time at which the peak concentration occurs. Usually Cmax stands for the peak of the concentration-time curve. On to `Cc1cnc(NCC(F)(F)c2ccccc2)c(=O)n1CC(=O)NCCONC(=N)N`, for which the Papp B→A in data set [1] is 6.45 ×10⁻⁶ cm/s. Besides, the concentration at 70 min in [3] stood at 100 nM; in data set [4], 760 nM; in data set [11] it was 730 nM. Also, the results for the bioavailability in data set [5] and in data set [7] were 103% and 23%, respectively. The concentration in data set [6] amounted to 120 nM; in [17] it was 310 nM. Further, the concentration at 1 h in data set [8] turned out to be 870 nM. Further, the concentration at 0.5 h in data set [9] is 540 nM; in data set [12] it was 310 nM; in data set [16] it was 800 nM. Further, the Tmax in [10] amounted to 1.25 h. The Cmax in [13] came out at 5700 nM; in data set [14], 3300 nM. Also, the Vd/F in [15] is 530 L. Besides, in data set [2], the Papp A→B was 1.37 ×10⁻⁶ cm/s.

In turn, `Cc1cnc(NCCc2cccc3ccccc23)c(=O)n1CC(=O)NCCON=C(N)N` came in with a Papp B→A in data set [1] of 11.8 ×10⁻⁶ cm/s. In [2], the Papp A→B turned out to be 0.32 ×10⁻⁶ cm/s.

In data set [1], `Cc1cnc(NCCc2ccc(F)c(F)c2)c(=O)n1CC(=O)NCCONC(=N)N` came in with a Papp B→A of 1.84 ×10⁻⁶ cm/s. For the same compound, in [2], the Papp A→B was 0.92 ×10⁻⁶ cm/s.

For the compound `Cc1cnc(NCCc2ccc3c(c2)CCC3)c(=O)n1CC(=O)NCCONC(=N)N`, in data set [1], the Papp B→A stood at 4.29 ×10⁻⁶ cm/s. The Papp A→B in data set [2] worked out at 0.67 ×10⁻⁶ cm/s.

With `Cc1ccc(CCNc2ncc(C)n(CC(=O)N(C)CCON=C(N)N)c2=O)cc1`, in data set [1], the Papp B→A turned out to be 0.6 ×10⁻⁶ cm/s. The same compound returned a Papp A→B in data set [2] of 0.27 ×10⁻⁶ cm/s.

Consider `N#Cc1cnc(NCC(F)(F)c2ccccc2)c(=O)n1CC(=O)NCCON=C(N)N`, for which the Cmax in [18] turned out to be 200 nM; in [13], 3300 nM. Moreover, in data set [1], the apparent permeability from basolateral to apical (Papp B→A) amounted to 2.26 ×10⁻⁶ cm/s. Besides, the bioavailability in data set [5] is 57%; in [7], 11%. The results for the concentration in data set [6] and in data set [17] were 85 nM and 380 nM, respectively. Moreover, the concentration at 1 h in [8] was 480 nM. In addition, the Papp A→B in data set [2] is 0.5 ×10⁻⁶ cm/s.

On to `Cc1cnc(NCCc2ccc(F)cc2)c(=O)n1CC(=O)NCCONC(=N)N`, for which the Papp B→A in data set [1] turned out to be 1.48 ×10⁻⁶ cm/s. The Papp A→B in data set [2] was 0.55 ×10⁻⁶ cm/s.

In the case of `N=C(N)NOCCNC(=O)Cn1c(Cl)cnc(NCC(F)(F)c2ccccc2)c1=O`, the results for the Cmax in data set [18] and in data set [13] were 200 nM and 1600 nM, respectively. In addition, the Papp B→A in data set [1] amounted to 3.04 ×10⁻⁶ cm/s. In addition, the bioavailability in [5] came out at 60%; in data set [7], 9%. The Papp A→B in data set [2] came to 0.5 ×10⁻⁶ cm/s.

Turning to `Cc1cnc(NCCc2ccc(F)cc2F)c(=O)n1CC(=O)NCCONC(=N)N`, the Papp B→A in data set [1] turned out to be 1.91 ×10⁻⁶ cm/s. The same compound gave a Papp A→B in data set [2] of 0.5 ×10⁻⁶ cm/s.
